Assay [1] concerns SK-OV-3. As to the kind of experiment: Growth inhibition of human SKOV3 cells after 48 hrs by SRB assay. It counts as functional. The settings on record: SK-OV-3, 48 h. In outline: (§1)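 Cells plated at 7000–8000 per well in DMEM with 5% FBS/1% gentamicin, grown 24 h at 37 °C, 5% CO2. Compounds from 10 mg/mL DMSO stock added as serial dilutions; doxorubicin and paclitaxel as positive controls.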

The species named for assay [2] is Bos taurus. As to the kind of experiment: Inhibition of [3H]colchicine binding to calf brain tubulin at 5 uM incubated for 10 mins by scintillation counting method relative to control. In short, it runs like this:
(§2)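 Tubulin at 1.0 μM with 5.0 μM [3H]colchicine, 5% (v/v) DMSO and test compound at 1.0 or 5.0 μM. Binding-stabilizing buffer: 1.0 M monosodium glutamate (pH 6.6), 0.5 mg mL–1 BSA, 0.1 M glucose-1-phosphate, 1.0 mM MgCl2, 1.0 mM GTP. Incubated 10 min at 37 °C, stopped with ice-cold water, trapped on DEAE-cellulose filters and scintillation-counted. Counts corrected for filter binding without tubulin; percent inhibition versus no-inhibitor samples.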

Assay [3] relates to NCI-H460. As to the kind of experiment: Growth inhibition of human NCI-H460 cells after 48 hrs by SRB assay. As to conditions: NCI-H460, 48 h. Format: functional. In outline:
as §1

For assay [4], the system named is DU-145. In words: Growth inhibition of human DU145 cells after 48 hrs by SRB assay. Format: functional. The settings on record: DU-145, 48 h. In short, it runs like this:
as §1
A general note: In SRB staining, fixed cells bind dye roughly in proportion to their protein.

For assay [5], the species on record is Bos taurus. As to the kind of experiment: Inhibition of [3H]colchicine binding to calf brain tubulin at 1 uM incubated for 10 mins by scintillation counting method relative to control. In short, it runs like this:
as §2

Assay [6] in a line: Inhibition of bovine brain tubulin polymerization preincubated for 15 mins followed by GTP addition and measured for 20 mins by spectrophotometric method. Details: species or system Bos taurus. In outline:
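Final mixture: 10 μM (1 mg/mL) bovine brain tubulin, 0.8 M monosodium glutamate pH 6.6, 4% DMSO, 0.4 mM GTP, varied compound concentrations. All components except GTP preincubated 15 min at 30 °C, chilled to 0 °C, GTP added, then jumped to 30 °C.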

In assay [7] the test system is A549. In words: Vascular disrupting activity in human A549 cells xenografted in T-cell deficient athymic homozygous nude rat assessed as reduction of blood flow at 15 mg/kg, ip after 2 hrs by color doppler ultrasound imaging method. Format: functional, organism-based. In outline:
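Nude rat bearing subcutaneous leg A549 tumor (3 × 10^6 cells in serum-free medium with 50% Matrigel; tumor about 0.5 cm3). Under isoflurane, color-Doppler ultrasound performed before and 2 h after 15 mg/kg IP in 500 μl saline; tumor blood perfusion compared with baseline.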
(Xenograft models place foreign cells or tissue in a host animal.)

Assay [8] has as its system MDA-MB-231. In words: Vascular disrupting activity in luciferase expressing human MDA-MB-231 cells xenografted in BALB/c SCID mouse at 200 mg/kg, ip at 24 hrs by bioluminescence imaging method relative to control. It counts as functional. In outline: (§3)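 Orthotopic tumors from 1 × 10^6 MDA-MB-231-luc cells in PBS/50% Matrigel injected into left upper mammary fat pad of BALB/c SCID mice. Dynamic BLI over 30 min after luciferin injection at baseline, then 4 and 24 h after IP dosing in saline (200 mg/kg in the mouse shown), with fresh luciferin each time; signal reduction expressed versus baseline.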

The test system of assay [9] is MDA-MB-231. As to the kind of experiment: Vascular disrupting activity in luciferase expressing human MDA-MB-231 cells xenografted in BALB/c SCID mouse at 200 mg/kg, ip at 4 hrs by bioluminescence imaging method relative to control. Format: functional. In short, it runs like this: as §3

Data on three compounds can be found in ChEMBL document CHEMBL4257558, “Synthesis of dihydronaphthalene analogues inspired by combretastatin A-4 and their biological evaluation as anticancer agents” (Medchemcomm, 2018).

The source made the active and inactive calls. The calls are words filed in the database; no cut-off is given here.

The GI50 is the concentration at which growth is held to half of that of the control. The low end stands for greater sensitivity of the cells, the high end for lower sensitivity of the cells. By inhibition is commonly meant the change of the read-out against control, counted positive when it falls. A lower inhibition goes with little suppression. Usually IC50 stands for the midpoint of a concentration-inhibition curve. A higher IC50 goes with weaker potency. With `COc1ccc2c(c1O)CCC=C2C(=O)c1cc(OC)c(OC)c(OC)c1`, the results for the GI50 in assay [1], in [3] and in assay [4] were 6.22 nM, 21.6 nM and 7.3 nM, respectively. Further, the inhibition was 98% in assay [2] and 81% in assay [5]. Also, the concentration for half-maximal inhibition (IC50) in assay [6] is 1200 nM.
Take `COc1cc(C2=CCCc3c2ccc(OC)c3OP(=O)(O)O)cc(OC)c1OC`: in [7], the result was Active. Further, the GI50 in assay [1] is 1.9 nM; in assay [3], 3.73 nM; in assay [4] it was 3.27 nM. In assay [6], this compound showed an IC50 of over 20000 nM.
For the compound `COc1cc(C(=O)C2=CCCc3c2ccc(OC)c3OP(=O)([O-])[O-])cc(OC)c1OC.[Na+].[Na+]`, the results for the Activity in assay [8] and in assay [9] were 81% and 99%, respectively. Moreover, the values for the GI50 in [1], in [3] and in assay [4] were 12.9 nM, 52.4 nM and 12.6 nM, respectively. Further, in assay [6], the 50% inhibitory concentration (IC50) was over 20000 nM.
